According to ChEMBL document CHEMBL1649390, “New (RS)-benzoxazepin-purines with antitumour activity: The chiral switch from (RS)-2,6-dichloro-9-[1-(p-nitrobenzenesulfonyl)-1,2,3,5-tetrahydro-4,1-benzoxazepin-3-yl]-9H-purine” (Eur J Med Chem, 2011):

Experiments:
[1] = Cell cycle arrest in human MCF10A cells assessed as accumulation at S phase after 48 hrs using propidium iodide staining by flow cytometry (reference value: 21.78 +/- 0.46 %); format: ADME, cell-based; details: mcf-10a
MDA-MB-231 [2] = assay: Cell cycle arrest in human MDA-MB-231 cells assessed as accumulation at G0/G1 phase after 48 hrs using propidium iodide staining by flow cytometry (reference value: 42.06 +/- 0.01 %); format: functional
MDA-MB-231 [3] = assay: Cell cycle arrest in human MDA-MB-231 cells assessed as accumulation at G2/M phase after 48 hrs using propidium iodide staining by flow cytometry (reference value: 31.59 +/- 0.03 %); format: functional
MCF7 [4] = assay: Cell cycle arrest in human MCF7 cells assessed as accumulation at S phase after 48 hrs using propidium iodide staining by flow cytometry (reference value: 8.55 +/- 0.40 %); format: functional
[5] = Cell cycle arrest in human MCF10A cells assessed as accumulation at G0/G1 phase after 48 hrs using propidium iodide staining by flow cytometry (reference value: 65.70 +/- 1.14 %); format: ADME, cell-based; details: mcf-10a
[6] = Cell cycle arrest in human MCF10A cells assessed as accumulation at G2/M phase after 48 hrs using propidium iodide staining by flow cytometry (reference value: 12.55 +/- 0.68 %); format: ADME, cell-based; details: mcf-10a
MCF7 [7] = assay: Cell cycle arrest in human MCF7 cells assessed as accumulation at G2/M phase after 48 hrs using propidium iodide staining by flow cytometry (reference value: 1.57 +/- 2.12 %); format: functional
MDA-MB-231 [8] = assay: Cell cycle arrest in human MDA-MB-231 cells assessed as accumulation at S phase after 48 hrs using propidium iodide staining by flow cytometry (reference value: 26.35 +/- 0.03 %); format: functional
MCF7 [9] = assay: Cell cycle arrest in human MCF7 cells assessed as accumulation at G0/G1 phase after 48 hrs using propidium iodide staining by flow cytometry (reference value: 89.88 +/- 1.73 %); format: functional
MDA-MB-231 [10] = assay: Cytotoxicity against human MDA-MB-231 cells expressing high level of p53 […]; format: functional, cell-based
MCF7 [11] = assay: Induction of apoptosis in human MCF7 cells assessed as early apoptotic cells at IC50 concentration after 24 hrs using V-FITC and propidium iodide staining by flow cytometry relative to control; format: functional
MCF7 [12] = assay: Cytotoxicity against human MCF7 cells expressing wild type p53 and ras mutant […]; format: functional, cell-based
MCF7 [13] = assay: Induction of apoptosis in human MCF7 cells assessed as necrotic cells at IC50 concentration after 24 hrs using V-FITC and propidium iodide staining by flow cytometry (reference value: 9.55 +/- 0.21 %); format: functional
MCF7 [14] = assay: Induction of apoptosis in human MCF7 cells assessed as early apoptotic cells at IC50 concentration after 48 hrs using V-FITC and propidium iodide staining by flow cytometry relative to control; format: functional
MCF7 [15] = assay: Induction of apoptosis in human MCF7 cells assessed as viable cells at IC50 concentration after 48 hrs using V-FITC and propidium iodide staining by flow cytometry (reference value: 86.26 +/- 7.25 %)
MCF7 [16] = assay: Induction of apoptosis in human MCF7 cells assessed as cell viability at IC50 concentration after 24 hrs using V-FITC and propidium iodide staining by flow cytometry (reference value: 90.42 +/- 0.63 %); format: functional
MCF7 [17] = assay: Induction of apoptosis in human MCF7 cells assessed as late apoptotic cells at IC50 concentration after 24 hrs using V-FITC and propidium iodide staining by flow cytometry (reference value: 0.03 +/- 0.01 %); format: functional
MCF7 [18] = assay: Induction of apoptosis in human MCF7 cells assessed as necrotic cells at IC50 concentration after 48 hrs using V-FITC and propidium iodide staining by flow cytometry (reference value: 12.61 +/- 7.50 %); format: functional
MCF7 [19] = assay: Induction of apoptosis in human MCF7 cells assessed as late apoptotic cells at IC50 concentration after 24 hrs using V-FITC and propidium iodide staining by flow cytometry (reference value: 1.11 +/- 0.24 %); format: functional
[20] = Cytotoxicity against human MCF10A cells […] by SRB assay; format: cell-based; details: MCF-10A
[21] = Therapeutic index, ratio of IC50 for human MCF10A cells to IC50 for human MDA-MB-231 cells expressing high level of p53; format: cell-based; details: MCF10A cells versus MDA-MB-231 cells (high level of p53), read-out: Ratio IC50
In short: (§1)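 Ratio of IC50 in non-tumour MCF-10A to IC50 in the tumour line, both from the SRB growth assay described for cytotoxicity.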

Mus musculus [22] = assay: Acute toxicity in BALB/c mouse assessed as mortality up to 50 mg/kg, po after 2 weeks; format: organism-based; parameters: dose 50 mg/kg, route oral; details: in vivo, 336 h
In short: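 Female BALB/c mice, six weeks old (about 20 g), were dosed once by gavage at 0.05, 0.5, 5 and 50 mg/kg (n = 25) in 0.25 mL of 0.9% NaCl/DMSO. Controls received saline or DMSO alone. Body weight and signs of systemic toxicity (listlessness, weight loss) and local toxicity (alopecia, skin reaction, leg motility) were checked twice weekly over 2 weeks.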

Mus musculus [23] = assay: Acute toxicity in BALB/c mouse assessed as mortality up to 200 mg/kg, ip after 2 weeks; format: organism-based; parameters: dose 200 mg/kg, route intraperitoneal; details: in vivo, 336 h
In short: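 Six-week-old female BALB/c mice (about 20 g) were given a single i.p. bolus at 50, 75, 100, 150 and 200 mg/kg (n = 25), dissolved in 0.25 mL of 0.9% NaCl/DMSO. Vehicle controls received saline or DMSO alone. Mice were weighed and scored twice weekly for 2 weeks for systemic toxicity (listlessness, weight loss) and local toxicity (alopecia, skin reaction, leg motility).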

[24] = Therapeutic index, ratio of IC50 for human MCF10A cells to IC50 for human MCF7 cells expressing wild type p53 and ras mutant; format: cell-based; details: MCF10A cells versus MCF7 cells (wild type p53, ras mutant), read-out: Ratio IC50; in short: as §1

| Structure (SMILES) | Activity [1] [%] | Activity (MDA-MB-231 [2]) [%] | Activity (MDA-MB-231 [3]) [%] | Activity (MCF7 [4]) [%] | Activity [5] [%] | Activity [6] [%] | Activity (MCF7 [7]) [%] | Activity (MDA-MB-231 [8]) [%] | Activity (MCF7 [9]) [%] | IC50 (MDA-MB-231 [10]) [nM] | Activity (MCF7 [11]) [%] | IC50 (MCF7 [12]) [nM] | Activity (MCF7 [13]) [%] | Activity (MCF7 [14]) [%] | viability (MCF7 [15]) [%] | Activity (MCF7 [16]) [%] | Activity (MCF7 [17]) [%] | Activity (MCF7 [18]) [%] | Activity (MCF7 [19]) [%] | IC50 [20] [nM] | other results |
| --- | --- | --- | --- | --- | --- | --- | --- | --- | --- | --- | --- | --- | --- | --- | --- | --- | --- | --- | --- | --- | --- |
| O=c1[nH]cc(F)c(=O)[nH]1 [FLUOROURACIL] | 55.74 | 38.98 | 25.63 | 6.06 | 34.2 | 9.56 | 8.06 | 35.39 | 87.4 |  |  |  |  |  |  |  |  |  |  |  |  |
| O=[N+]([O-])c1ccc(S(=O)(=O)N2C[C@@H](n3cnc4c(Cl)nc(Cl)nc43)OCc3ccccc32)cc1 | 25.02 | 39.97 | 30.67 | 7.88 | 64.22 | 10.76 | 3.1 | 29.37 | 89.02 | 110 | 0.1 | 100 | 10.37 | 28.82 | 63.98 | 89.36 | 0.34 | 1.84 | 5.35 |  |  |
| O=[N+]([O-])c1ccc(S(=O)(=O)N2C[C@H](n3cnc4c(Cl)nc(Cl)nc43)OCc3ccccc32)cc1 | 22 | 50.78 | 46.24 | 11.06 | 65.33 | 12.68 | 1.22 | 2.98 | 87.22 | 110 | 0.68 | 190 | 10.23 | 41.99 | 44.55 | 88.56 | 0.51 | 2.94 | 10.51 |  |  |
| O=[N+]([O-])c1ccc(S(=O)(=O)N2CC(n3cnc4c(Cl)nc(Cl)nc43)OCc3ccccc32)cc1 (racemic) | 22.14 | 45.4 | 25.4 | 8.55 | 65.94 | 11.92 | 1.57 | 29.36 | 87.2 | 166 | 0.66 | 355 | 4.93 | 23.38 | 46.65 | 94.16 | 0.23 | 16.13 | 13.84 | 1820 | selectivity ratio [21]: 11; Activity (Mus musculus [22]): Non-toxic; Activity (Mus musculus [23]): Non-toxic; selectivity ratio [24]: 5.14 |
| CC(=O)O[C@H]1C(=O)[C@@]2(C)[C@H]([C@H](OC(=O)c3ccccc3)[C@]3(O)C[C@H](OC(=O)[C@H](O)[C@@H](NC(=O)c4ccccc4)c4ccccc4)C(C)=C1C3(C)C)[C@]1(OC(C)=O)CO[C@@H]1C[C@@H]2O [PACLITAXEL] | 39.75 | 100 | 0 | 19.01 | 36.76 | 23.5 | 18.5 | 0 | 62.48 |  |  |  |  |  |  |  |  |  |  |  |  |
| O=S(=O)(c1ccccc1NO)N1CC(n2cnc3c(Cl)nc(Cl)nc32)OCc2ccccc21 (racemic) |  |  |  |  |  |  |  |  |  | 487 | 0 | 1530 | 9.11 | 18.73 | 70.82 | 90.86 | 0.11 | 5.52 | 4.92 | 1230 | selectivity ratio [21]: 2.53; selectivity ratio [24]: 0.8 |
| O=[N+]([O-])c1ccccc1S(=O)(=O)N1CC(n2cnc3c(I)nc(Cl)nc32)OCc2ccccc21 (racemic) | 21.98 | 40.38 | 30.3 | 9.53 | 66.69 | 11.34 | 6.38 | 28.82 | 84.1 | 256 | 0 | 610 | 7.69 | 24.27 | 58.32 | 92.22 | 0.08 | 8.08 | 9.33 | 351 | selectivity ratio [21]: 1.37; selectivity ratio [24]: 0.57 |
